Results from ChEMBL document CHEMBL3526081 (Drug Metab Dispos, 2011).

Columns and labels:
Liver microsome [1] = assay: Drug metabolism in human liver microsomes assessed as 5beta-hydroxylcinobufagin formation at 100 uM at 37 degC after 30 mins by UFLC-ESI-MS analysis in presence of NADPH-generating system; type: ADME; conditions: 0.5 h
How it was run: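 CB (100 µM; acetonitrile ≤1% final) was incubated with pooled HLM (0.3 mg/ml) plus NADPH-generating system (1 mM NADP+, 10 mM glucose 6-phosphate, 1 unit/ml G6PDH, 4 mM MgCl2) in pH 7.4 phosphate buffer at 37°C for 30 min. Products were identified by UFLC-ESI-MS and quantified by UFLC-DAD at 294 nm.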

[2] = Drug metabolism in Swiss-Hauschka (ICR) mouse liver microsomes assessed as dihydroxylcinobufagin formation at 100 uM at 37 degC after 30 mins by UFLC-ESI-MS analysis in presence of NADPH-generating system; type: ADME; conditions: 0.5 h
How it was run: (§1)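 Liver microsomes (0.3 mg protein/ml) incubated with 100 µM substrate at 37°C for 30 min, in 100 mM potassium phosphate pH 7.4 with NADPH-generating system (1 mM NADP+, 10 mM glucose 6-phosphate, 1 unit/ml G6PDH, 4 mM MgCl2). Acetonitrile ≤1% final. Stopped with ice-cold acetonitrile and centrifuged. Metabolites identified by UFLC-ESI-MS and quantified by UFLC-DAD at 294 nm against authentic standard curves.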

Liver microsome [3] = assay: Drug metabolism in human liver microsomes assessed as 1alpha-hydroxylcinobufagin formation at 100 uM at 37 degC after 30 mins […] in presence of 10 uM furafylline CYP1A2 inhibitor; type: ADME; conditions: 0.5 h
Liver microsome [4] = assay: Drug metabolism in human liver microsomes assessed as 1alpha-hydroxylcinobufagin formation at 100 uM at 37 degC after 30 mins […] in presence of 50 uM triethylenethiophosphoramide CYP2B6 inhibitor; type: ADME; conditions: 0.5 h
[5] = Ratio of Vmax/Km in cynomolgus monkey liver microsomes assessed as 1alpha-hydroxylcinobufagin formation at 100 uM […] by UFLC-ESI-MS analysis; type: ADME, Macaca fascicularis; conditions: 0.5 h
[6] = Drug metabolism in Swiss-Hauschka (ICR) mouse liver microsomes assessed as 5beta-hydroxylcinobufaginn formation at 100 uM at 37 degC after 30 mins by UFLC-ESI-MS analysis; type: ADME; conditions: 0.5 h, read-out: Km(app); how it was run: as §1
Liver microsome [7] = assay: Drug metabolism in human liver microsomes assessed as 5beta-hydroxylcinobufagin formation at 100 uM at 37 degC after 30 mins […] in presence of 50 uM clomethiazole CYP2E1 inhibitor; type: ADME; conditions: 0.5 h

SMILES: CC(=O)O[C@H]1[C@H]2O[C@]23[C@@H]2CC[C@@H]4C[C@@H](O)CC[C@]4(C)[C@H]2CC[C@]3(C)[C@H]1c1ccc(=O)oc1 [CINOBUFAGIN]
- Drug metabolism (Liver microsome [1]): metabolite_detected
- Drug metabolism [2]: metabolite_detected
- Drug metabolism (Liver microsome [3]): metabolite_detected
- Drug metabolism (Liver microsome [4]): metabolite_detected
- Vmax/Km [5]: 62 µL/min/mg
- Km [6]: 10.1 µM
- Drug metabolism (Liver microsome [7]): metabolite_detected
